# NR2E3 ag-1: human photoreceptor-specific nuclear receptor agonism; 360,000 compounds, 0.35% hits; inhibition of corepressor binding, % at 3.98 µM; AID 602229; CHO-S Gal4-NCOR/VP16-NR2E3 two-hybrid, luciferase;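 active means inhibition above the mean of all tested compounds plus 3 SD, cut at about 70% in these data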;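 further: 0% = DMSO with NR2E3 transfected cells and 100% = cells lacking NR2E3 construct; higher means lower luciferase signal from less NR2E3 corepressor binding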
# Target sequence (Q9Y5X4 whole entry, looked up, the tested form may be a part): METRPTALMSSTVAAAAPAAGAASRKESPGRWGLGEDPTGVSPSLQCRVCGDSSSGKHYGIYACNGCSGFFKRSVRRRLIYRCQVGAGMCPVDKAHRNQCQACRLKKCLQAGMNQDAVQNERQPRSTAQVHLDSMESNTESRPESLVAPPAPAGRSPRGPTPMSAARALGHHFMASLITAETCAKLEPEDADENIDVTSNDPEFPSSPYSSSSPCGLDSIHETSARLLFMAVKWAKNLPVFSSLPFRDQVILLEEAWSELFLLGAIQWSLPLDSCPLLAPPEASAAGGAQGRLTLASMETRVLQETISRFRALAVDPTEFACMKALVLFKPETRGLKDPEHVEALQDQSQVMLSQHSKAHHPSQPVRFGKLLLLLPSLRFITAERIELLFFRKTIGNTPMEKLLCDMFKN
# NR2E3 ag-2: agonists of human nuclear receptor NR2E3; AID 2300; 320,000 compounds, 0.12% hits; GST-NR2E3/biotin-RetCOR TR-FRET, 1536-well; inhibition of corepressor binding, % at 4.78 µM; Q9Y5X4;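 active means percent inhibition above the cutoff of mean plus 3 SD of all tested compounds, set per screening campaign, cut at about 20% in these data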;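 further: 0% = DMSO wells and 100% = biotin wells as full block of FRET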
#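 Test system – NR2E3–RetCOR corepressor complex · Quantity – NR2E3 fusion 1.35 nM · Buffer or medium – Tris pH 7.5 · Incubation – Compound–protein incubation for 5 h at 4 °C · Technique – TR-FRET, Eu(K)-anti-GST donor, streptavidin-D2 acceptor, ex 340, em 617/671 nm · Evaluation – percent inhibition of 671/617 nm emission ratio versus biotin and DMSO controls · Plate – 1536-well format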
# MsrA act: bovine methionine sulfoxide reductase A activation. purified bovine MsrA, absorbance read-out. activation, % at 10.6 µM. 360,000 compounds, 0.3% hits. AID 602163; in the data active means activation above about 7.5%;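 further: 0% = vehicle and 100% = reference activator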
# MsrA inhibitor: bovine MsrA inhibition; purified bovine MsrA, absorbance read-out; inhibition, % at 15.5 µM; 360,000 compounds, 0.75% hits; AID 651718;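 further: 0% = vehicle wells with enzyme and 100% = reference inhibitor wells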
# NadD inh: inhibitors of Staphylococcus aureus NadD; inhibition, % at 20 µM; 360,000 compounds, 0.78% hits; purified NadD enzyme, colorimetric absorbance read-out; in the data active means inhibition above about 26%
# GalR3 antag: blocks the human galanin receptor 3. HEK293 GalR3-CNG cAMP membrane potential fluorescence; galR3 body fused to GalR1 C-terminus. inhibition, % at 3 µM. O60755. 360,000 compounds, 0.44% hits. AID 651719;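 active means inhibition above the screen-wide average plus 3 SD, cut at about 13% in these data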;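 further: forskolin and galanin both at EC90 stimulate the cells; cAMP rise reported by CNG channel membrane potential dye signal; 0% = forskolin plus galanin with DMSO and 100% = forskolin alone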
# MsrA conf: confirmation of bovine MsrA inhibitors | shares compounds with MsrA inhibitor | purified bovine MsrA, absorbance read-out | inhibition, % at 15.5 µM | 2,300 compounds, 41% hits;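 further: coupled to thioredoxin reductase with NADPH and selenocystamine and DMSO as substrate; 0% = vehicle only and 100% = full effect of reference inhibitor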
# * = called active by the depositor; · = no result given. This is a sample that favours compounds with a hit; in the whole collection about 2.5% have one here. Unless noted, no stated cut-off is given here; in the data, active means inhibition above about 4.5%; inactive means the rest.
SMILES,NR2E3 ag-1,NR2E3 ag-2,MsrA act,MsrA inhibitor,NadD inh,GalR3 antag,MsrA conf
O=C(Nc1ccc(OC(F)F)c(Cl)c1)Nc1ccc2c(c1)OCO2,-10,1,-5,-1,-8,-5,·
CCCc1cc(=O)[nH]c(N/N=C/C=C\c2ccccc2)n1,-12,1,-5,6.7*,-5,-1,5.5*
Cc1cccc(-n2nnc(C(=O)NCc3ccccc3)c2N)c1,-34,1,0,0,-5,-4,·
CC[C@]1(C(=O)OC)[C@H]2C(=O)N(Cc3ccccc3)C(=O)[C@H]2[C@H]2CN=C(SCc3ccc(C(=O)OC)cc3)N21,-14,·,-1,1,5,-4,·
O=C(NCc1ccco1)/C(=C\C=C\c1ccccc1)NC(=O)c1ccco1,10,1,-6,3,2,-7,·
Cc1cc(/C=C(/C#N)c2nc3ccccc3[nH]2)c(C)n1-c1cc(C(=O)O)cc(C(=O)O)c1,-20,·,-5,4.9*,6,-4,3
Cc1ccsc1/C=N/n1c(-c2cc(-c3ccccc3)n[nH]2)n[nH]c1=S,-41,2,0,-1,15,-4,·
C/C(=N\NC(=S)NC(C)C)c1ccc(Cl)s1,9,1,-5,4,1,-5,·
CN([C@@H](C(=O)OC(C)(C)C)c1ccccc1)S(=O)(=O)c1cccc(S(=O)(=O)N(C)[C@@H](C(=O)OC(C)(C)C)c2ccccc2)c1,-5,1,-5,-1,-3,-2,·
CSc1ccc(C(=O)C2CCCN(C(=O)CCn3cncn3)C2)cc1 (stereo not given),6,0,0,0,1,0,·
Cn1cnc([N+](=O)[O-])c1S(=O)(=O)Oc1cccc2ccccc12,21,·,-10,14*,-2,-7,7.1*
Cc1csc(SCC(=O)Nc2nc3ccccc3s2)n1,-45,1,-4,-1,-1,-1,·
CCn1cc(/C=C(\NC(=O)c2ccccc2OC)C(=O)NCCN2CCOCC2)c2ccccc21,-28,·,-7,4.7*,-4,-8,3
COc1ccc(-c2nc(NC(=O)c3ccc(OCC(=O)Nc4ccc(F)cc4)c(OC)c3)sc2C)cc1,-29,10,-5,0,26,-2,·
Clc1ccccc1OCCN1CCC(Cc2ccccc2)CC1,-21,-2,-2,0,2,-4,·
CC(c1nccs1)N(C)c1nc2nonc2nc1N(C)C (stereo not given),2,-1,-10,4.9*,11,0,2
CCSc1nnc(NC(=O)c2cccs2)s1,-94,4,-3,5.2*,-2,-7,3
CC(=O)c1ccc(N2CCN(S(=O)(=O)c3c(C(=O)N4CCCC4)c(C)n(C)c3C)CC2)cc1,-6,-3,-3,5.1*,-2,11,4
Cc1ccc(/C=N/NC(=O)c2ccc3nc[nH]c3c2)s1,-37,0,-3,7.3*,-5,-6,5.7*
CC1(C)CC(=O)C(C=Nc2ccc(O)cc2)=C(O)C1,4,-1,-4,5.4*,-7,-6,4
C/C(N)=C(/C#N)C(=O)CSc1nnc(SCc2ccc(Cl)cc2)s1,38,1,-2,1,-8,-2,·
Nc1ccc2nc(-c3ccccc3)sc2c1,-118,0,-8,4.7*,-7,-5,3
Cc1c(C(=O)O)cccc1-c1ccc(/C=N/n2cnnc2)o1,-95,0,-6,6.5*,0,-6,4.7*
COCc1cc(C)nc(OCC(=O)N/N=C/c2ccc(C)o2)c1C#N,-8,-2,-5,6.7*,-2,4,2
C=COCCCNc1ncnc2sc(-c3ccccc3)cc12,-15,2,-4,2,-7,-12,·
SMILES,NR2E3 ag-1,NR2E3 ag-2,MsrA act,MsrA inhibitor,NadD inh,GalR3 antag,MsrA conf
COc1ccccc1NS(=O)(=O)c1cc([N+](=O)[O-])ccc1N/N=C/c1sc(N2CCOCC2)nc1-c1ccccc1,-34,3,-2,11*,37*,-3,7.0*
O=C(Cn1nc2ccccc2n1)N/N=C/c1cc([N+](=O)[O-])ccc1O,8,-2,-4,4.7*,-2,-6,4
CNS(=O)(=O)c1cccc(C(=O)OCC(=O)Nc2ccc(OC)cc2[N+](=O)[O-])c1,-23,4,-4,6.0*,1,-3,1
CSc1ccc(/C=C/C(=O)OCC(=O)NC(C)C)cc1,-12,4,-7,5.5*,-1,-5,3
Cc1c(NC(=S)N/N=C/C=C/c2ccccc2)c(=O)n(-c2ccccc2)n1C,12,-4,-6,6.4*,6,-5,6.8*
COc1ccccc1NS(=O)(=O)c1cccc(NS(=O)(=O)c2cc(C(=O)O)ccc2OC)c1,12,·,2,2,-1,-5,·
Cc1ccc(-n2nc3c(=O)n(CC(=O)NCCCc4ccccc4)nc(C)c3c2C)cc1,20,1,-4,0,-3,-9,·
Cn1c2c(c(=O)n(C)c1=O)C(C(F)(F)F)(C(F)(F)F)N=C(C1CCCCC1)N2,-2,5,1,15*,-3,-9,12*
CCN(CC)c1ccc(C=Nc2ccc(N(C)C)cc2)c(O)c1,0,-17,-12,5.9*,-4,-4,2
Cc1c(C(=O)N/N=C/c2ccc(N3CCOCC3)cc2)nc2ccccn12,2,-3,-11,5.7*,-10,2,5.8*
C[C@@H]1CN([C@@H](C)CO)S(=O)(=O)c2ccc(Br)cc2O[C@H]1CN(C)Cc1ccccn1,-14,·,0,-1,-6,-5,·
C(=N\n1cnnc1)/c1nc2ccccc2[nH]1,-22,1,-3,4.9*,-2,-3,2
CCN1CCN(CCOc2ccc(Cl)cc2)CC1,10,-1,-8,0,-10,-4,·
CC(=O)c1cnc2sccn2c1=O,-12,2,-2,6.2*,3,-7,2
O=C(Cc1ccc([N+](=O)[O-])cc1)Nc1ccc(O)cc1C(=O)O,-14,1,-3,0,0,-3,·
COc1ccc(NCc2nnc(SCC(=O)NCc3ccccc3)n2-c2ccccc2OC)cc1,-1,1,4,-1,-3,-3,·
CN(Cc1ccccc1)C(=O)c1[nH]cnc1C(=O)Nc1nccs1,-34,0,-1,0,4,0,·
C/C(=N\NC(=O)c1ccc(N/N=C(\C)c2ccncc2)cc1)c1ccncc1,-16,1,0,5.8*,-12,-1,6.2*
O=c1oc2ccccc2c2c1ccc1ccccc12,-8,·,-2,6.2*,-3,-2,5.0*
CCc1cc2c(=O)c(-c3nc4ccccc4n3C)c(C)oc2c(CN2CCOCC2)c1O,4,5,-10,5.0*,-6,1,1
Fc1ccc(-c2nc3ccc(Br)cn3c2Cc2cccc(F)c2)cc1,-26,·,-1,1,7,-4,·
O=c1[nH]c(C2CCN(S(=O)(=O)c3ccccc3F)CC2)nc2c1nnn2Cc1ccc(OC(F)(F)F)cc1,0,0,-3,-1,24,6,·
O=C(O)c1cccc(Cn2c(Cl)c(/C=N/NC(=O)c3cc4ccccc4cc3O)sc2=O)c1,-22,-1,-6,4.9*,12,6,5.6*
